Data reported in ChEMBL document CHEMBL3872250, “Structure-activity and in vivo evaluation of a novel lipoprotein lipase (LPL) activator” (Bioorg Med Chem Lett, 2017).
Calls of active or inactive are those of the source. No cut-off for these calls is given here.

Assays:
[1] = biological target: T1, Lipoprotein lipase (Bos taurus) (UniProt P11151); assay: Inhibition of bovine recombinant lipoprotein lipase at 100 uM using p-Nitrophenyl butyrate as substrate by HTS assay
T1 sequence (whole entry): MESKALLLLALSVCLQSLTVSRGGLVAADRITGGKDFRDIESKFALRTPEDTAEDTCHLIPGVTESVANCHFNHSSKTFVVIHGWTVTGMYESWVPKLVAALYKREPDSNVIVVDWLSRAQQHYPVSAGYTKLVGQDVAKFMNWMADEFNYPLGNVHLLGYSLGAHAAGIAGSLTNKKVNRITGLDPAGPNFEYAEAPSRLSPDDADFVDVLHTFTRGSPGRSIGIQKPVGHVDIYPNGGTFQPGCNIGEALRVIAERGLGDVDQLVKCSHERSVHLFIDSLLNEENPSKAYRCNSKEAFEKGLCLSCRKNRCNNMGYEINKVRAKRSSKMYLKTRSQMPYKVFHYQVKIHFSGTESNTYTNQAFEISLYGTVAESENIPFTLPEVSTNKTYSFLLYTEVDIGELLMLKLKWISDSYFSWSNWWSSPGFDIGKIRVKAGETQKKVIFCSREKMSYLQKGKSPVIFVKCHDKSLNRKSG
Procedure, shortened: (§1)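 Recombinant LPL screened at 100 µM in a 384-well format with p-nitrophenyl butyrate as substrate. […] release was read as absorbance at 405 nm, and activity was expressed as fold change in absorbance.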

Mus musculus [2] = assay: Hepatoprotective activity against high fat diet fed C57BL/6 mouse liver assessed as increase in SIRT1 level at 10 mg/kg, ip administered daily on last week of 4 months study until end; type: functional, organism-based
Procedure, shortened: (§2)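 Mice on a high-fat diet for four months were dosed at 10 mg/kg for seven days. Hepatic protein levels of SIRT1 or LC3 were then measured. n = 5 mice; significance at P<0.05.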

Mus musculus [3] = assay: Reduction in serum cholesterol level in high fat diet fed C57BL/6 mouse at 10 mg/kg, ip administered daily on last week of 4 months study until end; type: functional, organism-based
Procedure, shortened: (§3)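 Serum triglycerides and cholesterol measured with commercial kits after sacrifice. Mice had four months of high-fat diet, with 10 mg/kg i.p. given in the last week. Mean ± SE, n = 3.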

Mus musculus [4] = assay: Toxicity in high fat diet fed C57BL/6 mouse liver assessed as morphological changes at 10 mg/kg, ip administered daily on last week of 4 months study until end by hematoxylin and eosin staining based assay; type: organism-based; settings: in vivo, 2922 h
Procedure, shortened: (§4)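 After four months of high-fat diet with 10 mg/kg i.p. dosing over the final week, livers were examined by gross morphology and size. Sections were stained with hematoxylin and eosin and viewed at 20X to assess lipid accumulation.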

[5] = biological target: T1, Lipoprotein lipase (Bos taurus); assay: Activation of bovine recombinant lipoprotein lipase at 100 uM using p-Nitrophenyl butyrate as substrate by HTS assay; procedure, shortened: as §1
Mus musculus [6] = assay: In vivo activation of lipoprotein lipase in high fat diet fed C57BL/6 mouse at 10 mg/kg, ip administered daily on last week of 4 months study until end by fluorescence assay; type: functional, organism-based
Mus musculus [7] = assay: Reduction in lipid accumulation in high fat diet fed C57BL/6 mouse liver at 10 mg/kg, ip administered daily on last week of 4 months study until end by hematoxylin and eosin staining based assay; type: functional, organism-based; procedure, shortened: as §4
Mus musculus [8] = assay: In vivo activation of lipoprotein lipase in high fat diet fed C57BL/6 mouse assessed as reduction in body weight at 1 to 10 mg/kg, ip administered daily on last week of 4 months study until end; type: functional, organism-based
Procedure, shortened: (§5)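 Mice fed a high-fat diet (60% kcal from fat) for four months, with daily i.p. dosing at 10 mg/kg during the final week. A dose-response at 1, 5 and 10 mg/kg was used to select the dose. Body weight, total body fat and lean mass were measured by EchoMRI before sacrifice. Mean ± S.D., n = 4.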

Mus musculus [9] = assay: Reduction in serum triglycerides level in high fat diet fed C57BL/6 mouse at 10 mg/kg, ip administered daily on last week of 4 months study until end; type: functional, organism-based; procedure, shortened: as §3
Mus musculus [10] = assay: Hepatoprotective activity against high fat diet fed C57BL/6 mouse liver assessed as increase in LC3 level at 10 mg/kg, ip administered daily on last week of 4 months study until end; type: functional, organism-based; procedure, shortened: as §2
Mus musculus [11] = assay: In vivo activation of lipoprotein lipase in high fat diet fed C57BL/6 mouse assessed as reduction in total body fat content at 1 to 10 mg/kg, ip administered daily on last week of 4 months study until end; type: functional, organism-based; procedure, shortened: as §5
[12] = biological target: T1, Lipoprotein lipase (Bos taurus); assay: Activation of bovine recombinant lipoprotein lipase at 100 uM using p-Nitrophenyl butyrate as substrate by HTS assay relative to NO-1886; procedure, shortened: as §1
Rattus norvegicus = assay: In vivo activation of lipoprotein lipase in STZ-induced diabetes rat model relative to control; type: functional
[13] = substrate: CC1(C)CC1(C(=O)NCCCn1ccnc1)c1ccc(F)cc1; assay: Binding affinity to bovine recombinant lipoprotein lipase assessed as Km for substrate using p-Nitrophenyl butyrate as substrate by Lineweaver-Burk plot analysis (reference value: 8.15 mM); settings: Bos taurus

`O=C(Cc1ccc(S)cc1)NCCCn1ccnc1` was tested. Which inhibition [1] did it give?
The inhibition was “Active”.

How did the inhibition [1] turn out when `CC1(C)CC1(C(=O)NCCNc1cccnc1)c1ccc(F)cc1` (configuration not stated) was run?
The inhibition was “Active”.

Which Activity (Mus musculus [2]) does the source give for `CC1(C)CC1(C(=O)NCCCn1ccnc1)c1ccc(F)cc1` (configuration not stated) here?
The Activity was “Active”.

What about the Activity (Mus musculus [3]) of the same molecule?
The Activity was “Active”.

What about the Activity (Mus musculus [4]) of the same molecule?
Its Activity is “Non-Toxic”.

And the Activity [5]?
Its Activity is “Active”.

And the Activity (Mus musculus [6])?
The Activity was “Active”.

And the Activity (Mus musculus [7])?
The Activity was “Active”.

And the Activity (Mus musculus [8])?
The Activity was “Active”.

What about the Activity (Mus musculus [9]) of the same molecule?
The Activity was “Active”.

And the Activity (Mus musculus [10])?
The Activity was “Active”.

And the Activity (Mus musculus [11])?
Its Activity is “Active”.

And the fold change (FC) [12]?
Its fold change (FC) is 2.

How did the Activity (Rattus norvegicus) turn out when `CCOP(=O)(Cc1ccc(C(=O)Nc2ccc(Br)cc2C#N)cc1)OCC` [IBROLIPIM] was run?
Its Activity is 59%.

With `O=C(Cc1ccc(Cl)cc1)NCCCn1ccnc1` as the molecule, how does the Activity [5] read?
The Activity was “Active”.

With `Cc1cccnc1CN1CCN(C(=O)C2(c3ccc(F)cc3)CC2(C)C)CC1` (configuration not stated) as the molecule, how does the inhibition [1] read?
The inhibition was “Active”.

`O=C(Cc1ccc(O)cc1)NCCCn1ccnc1` was tested. Which inhibition [1] did it give?
The inhibition was “Active”.

How did the Activity [5] turn out when `O=C(Cc1ccc(F)cc1)NCCCn1ccnc1` was run?
The Activity was “Active”.

Which inhibition [1] does the source give for `CC1(C)CC1(C(=O)NCCCc1csc(N)n1)c1ccc(F)cc1` (configuration not stated) here?
Its inhibition is “Active”.

`O=C(Cc1ccccc1)NCCCn1ccnc1` was tested. Which Activity [5] did it give?
The Activity was “Active”.

`CC1(C)CC1(C(=O)NCCCCN1CCOCC1)c1ccc(F)cc1` (configuration not stated) was tested. Which Activity [5] did it give?
The Activity was “Active”.

B1: Lipoprotein lipase (Bos taurus), P11151 (protein)
chain: MESKALLLLALSVCLQSLTVSRGGLVAADRITGGKDFRDIESKFALRTPEDTAEDTCHLIPGVTESVANCHFNHSSKTFVVIHGWTVTGMYESWVPKLVAALYKREPDSNVIVVDWLSRAQQHYPVSAGYTKLVGQDVAKFMNWMADEFNYPLGNVHLLGYSLGAHAAGIAGSLTNKKVNRITGLDPAGPNFEYAEAPSRLSPDDADFVDVLHTFTRGSPGRSIGIQKPVGHVDIYPNGGTFQPGCNIGEALRVIAERGLGDVDQLVKCSHERSVHLFIDSLLNEENPSKAYRCNSKEAFEKGLCLSCRKNRCNNMGYEINKVRAKRSSKMYLKTRSQMPYKVFHYQVKIHFSGTESNTYTNQAFEISLYGTVAESENIPFTLPEVSTNKTYSFLLYTEVDIGELLMLKLKWISDSYFSWSNWWSSPGFDIGKIRVKAGETQKKVIFCSREKMSYLQKGKSPVIFVKCHDKSLNRKSG
Which Km [13] does the source give for B1 here?
The Km was 648 µM.
